# Source: ChEMBL document CHEMBL1275560, “Serial daptomycin selection generates daptomycin-nonsusceptible Staphylococcus aureus strains with a heterogeneous vancomycin-intermediate phenotype” (2008)
# Calls of active or inactive are those of the source. The calls are words filed in the database; no cut-off is given here.
# Tests used:
# Staphylococcus aureus [1] = experiment: Antimicrobial activity against methicillin-resistant Staphylococcus aureus N315DeltaIP by Etest method; format: functional
# Summary of the method: (§1)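 Etest MICs on Mueller-Hinton agar, run per manufacturer. Fosfomycin plates carried 25 µg/ml glucose-6-phosphate. Daptomycin Etest was also done with 200 µM GdCl3 in agar. Daptomycin MICs were read at 24 h and again at 48 h to capture slowly growing resistant subpopulations.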
# Staphylococcus aureus [2] = experiment: Antimicrobial activity against Staphylococcus aureus 10*3d1 by Etest method; format: functional
# Summary of the method: (§2)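 MICs read by Etest on Mueller-Hinton agar, following the manufacturer's method. Agents tested were daptomycin, vancomycin, teicoplanin, linezolid, oxacillin, imipenem, bacitracin, fosfomycin and colistin. For fosfomycin the agar carried 25 µg/ml D-glucose-6-phosphate. The daptomycin Etest was also run with 200 µM gadolinium(III) chloride in the agar. Daptomycin MICs were read at both 24 h and 48 h.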
# Staphylococcus aureus [3] = experiment: Antimicrobial activity against Staphylococcus aureus 10*3d1-10 by Etest method; format: functional; summary of the method: as §2
# Staphylococcus aureus [4] = experiment: Antimicrobial activity against methicillin-resistant Staphylococcus aureus N315DeltaIP heteroresistant subpopulations by Etest method; format: functional; summary of the method: as §1
# Staphylococcus aureus [5] = experiment: Antimicrobial activity against methicillin-resistant Staphylococcus aureus N315DeltaIP by Etest method in presence of 200 uM GdCl3
# Staphylococcus aureus [6] = experiment: Antimicrobial activity against methicillin-resistant Staphylococcus aureus 10*3d1 by Etest method in presence of 200 uM GdCl3; format: functional
# Summary of the method: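 Etest on Mueller-Hinton agar containing gadolinium(III) chloride at 200 µM, used as a mechanosensitive channel (MscL) blocker; MICs read at 24 h and also at 48 h so a slowly growing resistant subpopulation is not missed. The strain is a two-step daptomycin-selected derivative of MRSA N315ΔIP, stocked at –80°C in 40% glycerol.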
# Staphylococcus aureus [7] = experiment: Antimicrobial activity against methicillin-resistant Staphylococcus aureus N315DeltaIP assessed as decreased membrane potential; format: functional, organism-based
# Summary of the method: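 Flow cytometry with DiOC2(3). Cells were grown to exponential phase (OD600 0.3) in MHB with 50 µg/ml calcium, then diluted 1:100 in kit buffer. GdCl3 was 200 µM final; CCCP-treated and heat-killed cells served as controls. TO-PRO-3 (500 nM) flagged damaged membranes. Dye at 30 µM, 4 min, room temperature. 10,000 cells per run, 488-nm excitation; red/green ratio of population mean fluorescence.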
Compound,MIC (Staphylococcus aureus [1]) [µg/mL],MIC (Staphylococcus aureus [2]) [µg/mL],MIC (Staphylococcus aureus [3]) [µg/mL],MIC (Staphylococcus aureus [4]) [µg/mL],MIC (Staphylococcus aureus [5]) [µg/mL],MIC (Staphylococcus aureus [6]) [µg/mL],Activity (Staphylococcus aureus [7])
C[C@@H]1O[C@@H]1P(=O)(O)O [FOSFOMYCIN],12,0.5,2,–,–,–,–
C[C@@H](O)[C@H]1C(=O)N2C(C(=O)O)=C(SCCNC=N)C[C@H]12 [IMIPENEM ANHYDROUS],2,> 32,> 32,3,–,–,–
COLISTIN,256,192,192,–,–,–,–
CCCCCCCCCC(=O)N[C@@H](Cc1c[nH]c2ccccc12)C(=O)N[C@H](CC(N)=O)C(=O)N[C@@H](CC(=O)O)C(=O)N[C@@H]1C(=O)NCC(=O)N[C@@H](CCCN)C(=O)N[C@@H](CC(=O)O)C(=O)N[C@H](C)C(=O)N[C@@H](CC(=O)O)C(=O)NCC(=O)N[C@H](CO)C(=O)N[C@@H]([C@H](C)CC(=O)O)C(=O)N[C@@H](CC(=O)c2ccccc2N)C(=O)O[C@@H]1C,0.5,3,1,–,0.5,3,Active
Cc1onc(-c2ccccc2)c1C(=O)N[C@@H]1C(=O)N2[C@@H]1SC(C)(C)[C@@H]2C(=O)O [OXACILLIN],24,> 256,> 256,192,–,–,–
CN[C@H](CC(C)C)C(=O)N[C@H]1C(=O)N[C@@H](CC(N)=O)C(=O)N[C@H]2C(=O)N[C@H]3C(=O)N[C@H](C(=O)N[C@H](C(=O)O)c4cc(O)cc(O)c4-c4cc3ccc4O)[C@H](O)c3ccc(c(Cl)c3)Oc3cc2cc(c3O[C@@H]2O[C@H](CO)[C@@H](O)[C@H](O)[C@H]2O[C@H]2C[C@](C)(N)[C@H](O)[C@H](C)O2)Oc2ccc(cc2Cl)[C@H]1O [VANCOMYCIN],0.75,3,–,–,–,–,–
